E coli WT exp: blocks growth of wild type E. coli BW25113. OD600 absorbance. growth inhibition, % at 100 µM. hit rate 0.15% among 98,000;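 active = growth inhibition above about 50% at one test dose, limit read from the data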;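 also: growth measured after 20 h incubation at 37 °C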
PostGolgi ctrl: inhibits growth of the yeast control strain; efflux-deficient yeast background strain, growth absorbance A615, 16 h; inhibition, % at 10 µM; hit rate 5% among 98,000; AID 738
Ecoli tolC: E. coli tolC mutant growth inhibition. E. coli BW25113 tolC mutant growth, OD615. growth inhibition, % at 10 µM (by protocol). hit rate 2.2% among 65,000. AID 573;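 active = growth inhibition at or above a cutoff equal to the mean over every tested compound plus 3 SD, cut at about 60% in these data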;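 also: growth measured after 20 h incubation at 37 °C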
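Test system: E. coli BW25113 ΔtolC::kan bacteria | Medium: Kanamycin-containing LB broth (50 µg/mL) | Dosing: One dose of 10 µM final | Times: 20 h incubation with compound, 37 °C | Detection: Optical density read at 615 nm | Read-out basis: Percent growth inhibition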
HePTP inhibitor: inhibitors of human HePTP phosphatase; P35236; recombinant HePTP phosphatase activity, OD absorbance; inhibition, % at 20 µM; hit rate 0.64% among 110,000; in the data active = inhibition above about 50%
Target sequence (P35236 whole entry, looked up): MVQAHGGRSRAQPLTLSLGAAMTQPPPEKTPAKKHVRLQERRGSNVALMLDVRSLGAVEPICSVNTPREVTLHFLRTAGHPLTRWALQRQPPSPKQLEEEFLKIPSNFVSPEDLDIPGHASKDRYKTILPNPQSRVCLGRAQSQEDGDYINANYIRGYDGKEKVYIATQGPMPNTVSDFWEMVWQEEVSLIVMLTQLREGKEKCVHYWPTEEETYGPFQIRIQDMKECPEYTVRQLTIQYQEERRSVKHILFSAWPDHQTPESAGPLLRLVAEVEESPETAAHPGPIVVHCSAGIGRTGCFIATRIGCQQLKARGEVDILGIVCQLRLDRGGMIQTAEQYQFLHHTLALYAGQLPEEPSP
PLAP act: activators of human placental alkaline phosphatase; P05187; hit rate 1.2% among 96,000; purified PLAP enzyme, luminescent substrate read-out; active compounds read high; AID 696; activation fold at 20 µM; in the data active = activation fold above about 2
PostGolgi yeast: growth inhibition of a yeast mutant, post-Golgi transport screen; hit rate 0.9% among 98,000; inhibition, % at 10 µM; AID 739; post-Golgi transport phenotypic cell assay;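 also: yeast cells grown in 1536-well plates; yeast grown about 18 h at 30C before absorbance read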
Hits are given with their value; n = inactive; x = not tested or not shown. This is a sample that favours compounds with a hit; in the whole collection about 5.5% have one here. Rule as the data show it, unless noted: active = inhibition above about 30%; inactive = the rest.

SMILES	E coli WT exp	PostGolgi ctrl	Ecoli tolC	HePTP inhibitor	PLAP act	PostGolgi yeast
Cc1ccc(S(=O)(=O)/N=C(\N)Nc2nc(C)c3cc(C)c(C)cc3n2)cc1	n	40	x	x	n	n
O=S(=O)(NCCSc1ccc(Cl)cc1)c1ccc2c(c1)OCCO2	n	30.8	100.0	n	n	n
Cc1ccc2nsnc2c1NC(=O)c1ccccc1F	x	x	x	n	x	x
Cc1ccccc1OCCCN1C(=O)C(=O)c2cccc(C)c21	n	n	100	n	n	n
NS(=O)(=O)c1cccc(C(=O)Nc2ccccc2)c1	x	x	x	n	x	x
O=S1(=O)C=C(Sc2nnc(-c3ccccc3)o2)c2ccccc21	n	31	n	n	n	88
CCOC(=O)Nc1cc(C)c(Cl)cc1OC	n	38	n	n	n	n
O=C(Nc1ccc(Cl)c(Cl)c1)Nc1nnc(Cc2ccccc2F)s1	x	x	x	n	x	x
COC(=O)c1ccc(Nc2cc(C)nc3ncnn23)cc1	n	n	n	n	2.2	n
CCn1c2ccccc2c2cc(CN3CCN(C(=O)c4cccs4)CC3)ccc21	x	x	x	n	x	x
CC1=C(C(=O)Nc2cc(Cl)ccc2C)C(c2ccc(Br)cc2)NC(=O)N1 (stereo unspecified)	x	x	x	n	x	x
O=C(CN1CCN(c2ccccn2)CC1)N1c2ccccc2CCc2ccccc21	n	n	n	n	x	n
CCOC(=O)c1sc(NC(=O)c2c(C)nn(Cc3ccccc3)c2C)cc1C	n	n	71	n	n	n
C=C(C)COc1ccc(-c2nc(N)nc(C)c2Oc2ccccc2OC)c(O)c1	n	n	n	n	n	n
COc1ccc(-c2nn(-c3ccccc3)cc2C(=O)NCCCn2ccnc2)cc1	n	n	n	n	2.6	n
O=C1CC2c3ccccc3C1C1C(=O)N(c3ccccc3)C(=O)C21 (stereo unspecified)	x	x	x	103	x	x
O=C(O)CCC(=O)NCC1(c2ccccc2)CCOCC1	x	x	x	n	x	x
CCOC(=O)c1ccc(NC(=O)c2ccc(NC(=O)c3ccccc3)cc2)cc1	n	n	x	x	n	n
C=CCn1c(Cc2ccccc2)n[nH]c1=S	x	x	x	n	x	x
Oc1cc(OCc2ccccc2Cl)ccc1-c1[nH]ncc1-c1ccccc1	x	x	x	n	x	x
O=c1[nH]c2ccccc2n1CCCSc1cnc2ccccc2n1	n	42.9	n	x	n	n
CCOc1cc(/C=C2\SC(=S)N(c3cccc(C)c3C)C2=O)ccc1O	x	x	x	n	x	x
CC1(C)CC(=O)C2=C(C1)c1c(ccc3ccccc13)NC2c1ccc(Br)o1 (stereo unspecified)	n	69	x	x	n	n
Cc1cc(N2C(=O)NC(=O)/C(=C\c3ccco3)C2=O)ccc1Br	x	x	x	80	x	x
COc1cccc(-n2cnc3scc(-c4cccs4)c3c2=O)c1	n	n	n	n	n	n
SMILES	E coli WT exp	PostGolgi ctrl	Ecoli tolC	HePTP inhibitor	PLAP act	PostGolgi yeast
Cc1cccc(-c2nc3sc4c(c3c(=O)o2)CCC4)c1	x	x	x	n	x	x
O=C(Nc1ccccc1N1CCCCC1)c1ccccc1F	n	34.2	87.7	n	n	n
Cc1ccc(/C=C/C2=NN(Cc3ccc(Cl)c(Cl)c3)C(=O)CC2)cc1	n	44	x	x	n	n
Cc1cc(C(=O)N2CC(C)CC(C)C2)n(-c2ccccc2)n1 (stereo unspecified)	n	32.1	n	n	n	n
O=C(N/N=C/c1ccc([N+](=O)[O-])o1)c1cc(-c2ccncc2)nc2ccccc12	n	n	x	x	n	n
C=CCNC(=S)NNC(=O)c1ccccc1	n	n	x	x	n	n
Nc1cc(N)c(OCC(F)(F)F)cc1OCC(F)(F)F	n	n	n	n	n	30.3
COc1ccc(Nc2nc3ccccc3nc2NS(=O)(=O)c2cccs2)cc1	n	35	x	x	n	n
COCCN(C(=O)CN1CCc2ccccc2C1)c1c(N)n(Cc2ccccc2)c(=O)[nH]c1=O	n	n	n	n	n	n
COC(=O)c1ccc(NC(=O)Cn2nc(C)c3ccccc3c2=O)cc1	x	x	x	69	x	x
FC(F)(F)c1ccc(N2CCN(c3cc(-c4ccccc4)nc4ncnn34)CC2)nc1	n	56.6	n	n	n	n
CCOC(=O)Cn1c(-c2cccnc2Cl)nc2cc(Cl)c(Cl)cc21	n	33	x	x	n	n
COc1ccc(CCNC(=O)/C=C/c2ccc([N+](=O)[O-])cc2)cc1	x	x	x	75	x	x
O=C(O)/C=C/C(=O)Nc1ccc(F)c(F)c1	x	x	x	n	x	x
O=C(NCC1CCCO1)c1sc(=S)n2c1[nH]c(=O)c1ccc(C(=O)N3CCCCC3)cc12 (stereo unspecified)	n	n	67	n	n	n
Cc1csc(NC(=O)c2cccn2C)n1	n	31	x	x	n	n
COc1ccccc1CNC(=O)c1c(Cl)cccc1Cl	x	x	x	n	x	x
OC(COc1ccc2ccccc2c1Cl)CN1CCOCC1 (stereo unspecified)	n	n	n	n	n	n
O=C1c2c(Cl)c(Cl)c(Cl)c(Cl)c2C(=O)N1c1cc2c(cc1Br)OCCO2	x	x	x	n	x	x
O=C(NC(=S)NNc1nc(-c2ccccc2)cs1)c1cc2ccccc2oc1=O	x	x	x	99.0	x	x
COc1cc(-c2ccc(NC(=O)/C=C/c3ccco3)c(OC)c2)ccc1NC(=O)/C=C/c1ccco1	x	x	x	n	x	x
CCOC(=O)N1CCN(C(=O)CN(Cc2ccccc2)S(=O)(=O)c2ccc(OC)c(C)c2)CC1	n	30.0	n	n	n	n
Cc1cccc(CSc2ncnc3nc[nH]c23)c1	n	n	n	n	2.2	n
C=C(C)C1Cc2c(C)nn(-c3cccc4ccccc34)c2C1 (stereo unspecified)	n	40	x	x	n	n
CCn1c(SCC(=O)OC(C)C)nnc1-c1cccc(Cl)c1	n	n	n	n	n	n
SMILES	E coli WT exp	PostGolgi ctrl	Ecoli tolC	HePTP inhibitor	PLAP act	PostGolgi yeast
CC(=O)c1ccc(NC(=O)CSc2ncn[nH]2)cc1	x	x	x	n	x	x
O=S1(=O)N=C(N/N=C/c2ccccc2O)c2ccccc21	x	x	x	n	x	x
COC(=O)[C@H](C)NC(=O)NC(C)CCc1ccccc1 (stereo partly specified)	n	36	x	x	n	n
O=C(C1CCN(Cc2cc(Cl)ccc2O)CC1)N1CCN(Cc2ccccc2)CC1	n	n	94.8	n	n	n
Cc1ccc(-c2csc3ncnc(Sc4nnc(CN5CCCCCC5=O)o4)c23)cc1	n	n	61	n	n	n
CCCCCCC(=O)N1CCN(c2cc3c(cc2F)c(=O)c(C(=O)O)cn3CC)CC1	x	x	n	n	x	x
Cn1c(=O)c(C(=O)Nc2ncccc2O)c(O)c2ccccc21	n	n	n	n	2.2	n
O=C(COc1ccc(/C=N/NC(=O)c2ccccc2)cc1)Nc1ccc([N+](=O)[O-])cc1	n	34	x	x	n	n
CCOC(=O)C1=C(COc2ccc(F)cc2Cl)NC(=O)NC1c1cc(C)ccc1C (stereo unspecified)	n	30.1	x	x	n	n
CCCNC(=O)C(=O)NCCC1=CCCCC1	n	n	x	x	n	n
O=S1(=O)C=C(Sc2nc3ccccc3s2)c2ccccc21	n	31	n	n	n	89
CCNC(=S)NN=Cc1ccc(OCCOc2ccccc2C)cc1	x	x	x	n	x	x
CCOC(=O)CCNC(=O)Nc1ccc2nc(C)n(Cc3cccc(Cl)c3)c(=O)c2c1	n	n	n	n	n	n
CS(=O)(=O)N(Cc1ccccc1)c1ccc(C(=O)Nc2ccc(F)c(Cl)c2)cc1	x	x	x	n	x	x

Source: PubChem
